These results are taken from ChEMBL document CHEMBL4732057, “Design, synthesis and biological evaluation of second-generation benzoylpiperidine derivatives as reversible monoacylglycerol lipase (MAGL) inhibitors” (Eur J Med Chem, 2021).

One experiment deals with T1, Monoglyceride lipase (Homo sapiens, UniProt Q99685).
T1 sequence (Q99685 whole entry): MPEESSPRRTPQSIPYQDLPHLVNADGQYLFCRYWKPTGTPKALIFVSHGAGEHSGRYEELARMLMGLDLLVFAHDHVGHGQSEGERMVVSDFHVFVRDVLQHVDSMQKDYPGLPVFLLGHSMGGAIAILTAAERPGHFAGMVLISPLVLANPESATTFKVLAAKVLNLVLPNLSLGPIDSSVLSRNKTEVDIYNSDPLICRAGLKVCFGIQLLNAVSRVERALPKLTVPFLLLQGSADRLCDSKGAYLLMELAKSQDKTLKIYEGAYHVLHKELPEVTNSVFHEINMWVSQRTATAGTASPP
The experiment is described as follows: Inhibition of human recombinant MAGL using 4-nitrophenylacetate as substrate incubated for 30 mins by microplate reader assay. Summed up:
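Human recombinant MAGL, 11 ng/well, in 10 mM Tris pH 7.2 with 1 mM EDTA and 0.1 mg/mL BSA, at room temperature. 4-NPA 133.3 µM stock added; enzyme added last. Absorbance at 405 nm after 30 min, minus a no-enzyme blank for each concentration. Sigmoidal fit; duplicates of three independent experiments.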

Experiment [1] in a line: Antiproliferative activity against human PDAC-3 cells assessed as inhibition of cell growth incubated for 72 hrs by SRB assay. It is filed as functional, cell-based. As to conditions: PDAC-3, 72 h. Summed up:
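Primary patient-derived PDAC-3 cells, cultured under 20 passages in RPMI-1640 with 10% NBCS. Compounds dissolved in DMSO and tested at 8 concentrations, 156.25 to 20 000 nM. Growth read by sulforhodamine-B assay.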
(The SRB assay estimates cell density from bound dye.)

The subject of the next experiment is MDA-MB-231. The experiment is described as follows: Antiproliferative activity against human MDA-MB-231 cells as reduction in cell growth measured after 96 hrs by Celltiter-glo luminescent assay. The following applies: MDA-MB-231, 96 h. It is filed as functional, cell-based. Summed up:
(§1)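 Cell lines kept at 37 °C, 5% CO2; 5 × 10^2 cells per well, compound added the day after seeding at 200 to 0.02 µM. Viability read after 96 h by CellTiter-Glo luminescence. IC50 from logistic dose-response curves, in triplicate; error bars are SD.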
For orientation: ATP-based viability assays read luminescence as a measure of living cells.

Experiment [2] can be described thus: Cytotoxicity against cancer-derived human organoids in HGSOC patient assessed as reduction in cell viability up to 100 uM measured after 96 hrs by Celltiter-glo luminescent assay. It is filed as functional, Neoplasm. As to conditions: dose microM <=100. Summed up: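 Organoids from three HGSOC patients. Tissue digested with 2 mg/mL collagenase for 30 min, embedded in BME matrix and cultured. Treated at 100 µM, with carboplatin as positive control. Viability read by CellTiter-Glo luminescence.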

Another experiment deals with OVCAR-3. Description: Antiproliferative activity against human OVCAR3 cells as reduction in cell growth measured after 96 hrs by Celltiter-glo luminescent assay. Format: functional, cell-based. As to conditions: OVCAR-3, 96 h. Summed up:
as §1

Another experiment has as its system SK-OV-3. The experiment is described as follows: Antiproliferative activity against human SKOV3 cells as reduction in cell growth measured after 96 hrs by Celltiter-glo luminescent assay. As to conditions: SK-OV-3, 96 h. Format: functional, cell-based. Summed up:
as §1

For a further experiment, the system named is HCT-116. The experiment is described as follows: Antiproliferative activity against human HCT116 cells as reduction in cell growth measured after 96 hrs by Celltiter-glo luminescent assay. Format: functional, cell-based. As to conditions: HCT-116, 96 h. Summed up: as §1
A further experiment relates to Caov-3 cell line. Description: Antiproliferative activity against human CAOV3 cells as reduction in cell growth measured after 96 hrs by Celltiter-glo luminescent assay. It is filed as functional, cell-based. The following applies: Caov-3, 96 h. Summed up:
as §1

As to `CC(C)c1ccc(C(=O)C2CCN(C(=O)c3cc(O)ccc3C(F)(F)F)CC2)cc1`, the half-maximal inhibitory concentration (IC50) – broadly, the concentration that gives 50% inhibition – at Monoglyceride lipase stood at 8200 nM. With `CC(C)c1ccc(C(=O)C2CCN(C(=O)c3cc(O)ccn3)CC2)cc1`, the IC50 at Monoglyceride lipase is above 10000 nM. Still for that read-out and setting: to `O=C(c1ccc(-c2cn(CCCc3ccccc3)nn2)cc1)C1CCN(C(=O)c2cccc(O)c2)CC1` belongs 3300 nM; to `O=C(c1ccc(-c2cn(Cc3ccccc3)nn2)cc1)C1CCN(C(=O)c2cccc(O)c2)CC1`, 4400 nM; to `CC(C)c1ccc(C(=O)C2CCN(C(=O)c3ccnc(O)c3)CC2)cc1`, above 10000 nM.

Regarding `CC(C)c1ccc(C(=O)C2CCN(C(=O)c3cc(O)ccc3N)CC2)cc1`, at Monoglyceride lipase, the half-inhibitory concentration (IC50) was above 10000 nM.

`O=C(c1ccc(Cc2ccccc2)cc1)C1CCN(C(=O)c2cccc(O)c2)CC1`: at Monoglyceride lipase, the IC50 was found to be 78 nM.

For `CC(C)c1ccc(C(=O)C2CCN(C(=O)c3cc(O)ccc3F)CC2)cc1`, the concentration for half-maximal inhibition (IC50) at Monoglyceride lipase worked out at 81 nM. Same read-out and setting: under `O=C(c1ccc(-c2cn(-c3ccccc3)nn2)cc1)C1CCN(C(=O)c2cccc(O)c2)CC1` stands 1000 nM; under `O=C(c1ccc([S+]([O-])c2ccccc2)cc1)C1CCN(C(=O)c2cccc(O)c2)CC1` (stereo not given), 4300 nM; under `CC(C)c1ccc(C(=O)C2CCN(C(=O)c3cccc(O)c3)CC2)cc1`, 142 nM. Take `O=C(c1ccc(Sc2ccccc2)cc1)C1CCN(C(=O)c2cccc(O)c2)CC1`: the IC50 on Monoglyceride lipase is 74 nM.

As for `CC(C)c1ccc(C(=O)C2CCN(C(=O)c3cccc(O)n3)CC2)cc1`, the IC50 on Monoglyceride lipase was above 10000 nM. The same measure, in the same setting: to `CC(C)c1ccc(C(=O)C2CCN(C(=O)c3cncc(O)c3)CC2)cc1` belongs 2000 nM; to `O=C(c1ccc(Oc2ccccc2)cc1)C1CCN(C(=O)c2cccc(O)c2)CC1`, 278 nM. `O=C(c1ccc(C2CC2)cc1)C1CCN(C(=O)c2cccc(O)c2)CC1`: the half-inhibitory concentration (IC50) on Monoglyceride lipase is 368 nM.

As to `Nc1ccn([C@@H]2O[C@H](CO)[C@@H](O)C2(F)F)c(=O)n1` [GEMCITABINE], the IC50 in experiment [1] was determined as 5.54 nM. As to `COc1nn(-c2ccc(NC(=O)OCc3ccccc3)c(C)c2)c(=O)o1`, the IC50 in the experiment with MDA-MB-231 amounted to 83000 nM; on Monoglyceride lipase, 130 nM; in the experiment on OVCAR-3 it was 53000 nM; in the experiment on SK-OV-3, 33000 nM; with HCT-116, 38000 nM; in the experiment with Caov-3 cell line, 95000 nM. In addition, the “inhibition (INH)” value in experiment [2] was determined as 50%. As for `O=C(c1ccc(S(=O)(=O)c2ccccc2)cc1)C1CCN(C(=O)c2cccc(O)c2)CC1`, on Monoglyceride lipase, the IC50 came out at 3400 nM. `Cc1ccc(O)cc1C(=O)N1CCC(C(=O)c2ccc(C(C)C)cc2)CC1`: at Monoglyceride lipase, the IC50 amounted to 2300 nM. As for `O=C(c1ccc(C2CCCCC2)cc1)C1CCN(C(=O)c2cccc(O)c2)CC1`, the IC50 at Monoglyceride lipase was determined as 129 nM. Still for that read-out and setting: under `CC(C)c1ccc(C(=O)C2CCN(C(=O)c3cc(O)c(F)cc3F)CC2)cc1` stands 31 nM; under `CC(C)c1ccc(C(=O)C2CCN(C(=O)c3cc(O)ccc3[N+](=O)[O-])CC2)cc1`, 4500 nM; under `O=C(c1ccc(Nc2ccccc2)cc1)C1CCN(C(=O)c2cccc(O)c2)CC1`, 758 nM.
